Source: ChEMBL document CHEMBL4400518, “Synthesis, antimicrobial and cytotoxic activities, and molecular docking studies of N-arylsulfonylindoles containing an aminoguanidine, a semicarbazide, and a thiosemicarbazide moiety” (Eur J Med Chem, 2019)
Converted amounts (≈) assume the structure as drawn.

How the values were obtained:
Format in all cases: functional
Enterococcus faecalis = assay: Antibacterial activity against Enterococcus faecalis CMCC 29212 measured after 24 hrs by ELISA; conditions: CMCC 29212, 24 h
How it was run: (§1)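 Broth microdilution MIC. Mid-log bacteria in MHB or TSB diluted 1000-fold, inoculated at 10^5 CFU/mL. Compounds added from DMSO stocks; final DMSO at most 0.05%. Incubation 24 h at 37 °C. Growth read as absorbance at 630 nm. MIC taken as the lowest concentration giving complete growth inhibition. Three independent experiments.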

Bacillus subtilis = assay: Antibacterial activity against Bacillus subtilis CMCC 63501 measured after 24 hrs by ELISA; conditions: CMCC 63501, 24 h; how it was run: as §1
Pseudomonas aeruginosa [1] = assay: Antibacterial activity against Pseudomonas aeruginosa CMCC 27853 measured after 24 hrs by ELISA; conditions: CMCC 27853, 24 h; how it was run: as §1
Staphylococcus aureus [2] = assay: Antibacterial activity against Staphylococcus aureus CMCC 25923 measured after 24 hrs by ELISA; conditions: CMCC 25923, 24 h; how it was run: as §1
Pseudomonas aeruginosa [3] = assay: Antibacterial activity against Pseudomonas aeruginosa CMCC 10104 measured after 24 hrs by ELISA; conditions: CMCC 10104, 24 h; how it was run: as §1
Streptococcus pneumoniae = assay: Antibacterial activity against Streptococcus pneumoniae CMCC 31968 measured after 24 hrs by ELISA; conditions: CMCC 31968, 24 h
Escherichia coli [4] = assay: Antibacterial activity against Escherichia coli CMCC 44568 measured after 24 hrs by ELISA; conditions: CMCC 44568, 24 h; how it was run: as §1
Streptococcus pyogenes = assay: Antibacterial activity against Streptococcus pyogenes CMCC 32067 measured after 24 hrs by ELISA; conditions: CMCC 32067, 24 h; how it was run: as §1
Escherichia coli [5] = assay: Antibacterial activity against Escherichia coli CMCC 25922 measured after 24 hrs by ELISA; conditions: CMCC 25922, 24 h; how it was run: as §1
Staphylococcus aureus [6] = assay: Antibacterial activity against Staphylococcus aureus CMCC(B) 26003 measured after 24 hrs by ELISA; conditions: CMCC(B) 26003, 24 h; how it was run: as §1

SMILES	MIC (Enterococcus faecalis)	MIC (Bacillus subtilis)	MIC (Pseudomonas aeruginosa [1])	MIC (Staphylococcus aureus [2])	MIC (Pseudomonas aeruginosa [3])	MIC (Streptococcus pneumoniae)	MIC (Escherichia coli [4])	MIC (Streptococcus pyogenes)	MIC (Escherichia coli [5])	MIC (Staphylococcus aureus [6])
CC/C(=N/NC(=N)N)c1cn(S(=O)(=O)c2ccc(C)cc2)c2ccccc12	20.9 µM (≈ 8.01 µg/mL)	10.4 µM (≈ 4 µg/mL)	334 µM (≈ 128 µg/mL)	10.4 µM (≈ 4 µg/mL)	> 334 µM	83.5 µM (≈ 32 µg/mL)	20.9 µM (≈ 8.01 µg/mL)	5.22 µM (≈ 2 µg/mL)	20.9 µM (≈ 8.01 µg/mL)	5.22 µM (≈ 2 µg/mL)
NC(=O)N/N=C\c1cn(S(=O)(=O)c2ccccc2)c2ccccc12	> 374 µM	93.6 µM (≈ 32 µg/mL)	> 374 µM	93.6 µM (≈ 32 µg/mL)	> 374 µM	> 374 µM	> 374 µM	> 374 µM	> 374 µM	93.6 µM (≈ 32 µg/mL)
Cc1ccc(S(=O)(=O)n2cc(/C=N\NC(N)=S)c3ccccc32)cc1	> 343 µM	> 343 µM	343 µM (≈ 128 µg/mL)	> 343 µM	> 343 µM	> 343 µM	> 343 µM	> 343 µM	> 343 µM	343 µM (≈ 128 µg/mL)
CC/C(=N/NC(N)=O)c1cn(S(=O)(=O)c2ccc(C)cc2)c2ccccc12	> 333 µM	333 µM (≈ 128 µg/mL)	> 333 µM	83.3 µM (≈ 32 µg/mL)	> 333 µM	> 333 µM	> 333 µM	> 333 µM	> 333 µM	333 µM (≈ 128 µg/mL)
C/C(=N/NC(N)=S)c1cn(S(=O)(=O)c2ccc(C)cc2)c2ccccc12	332 µM (≈ 128 µg/mL)	166 µM (≈ 64.1 µg/mL)	332 µM (≈ 128 µg/mL)	332 µM (≈ 128 µg/mL)	> 332 µM	> 332 µM	332 µM (≈ 128 µg/mL)	> 332 µM	332 µM (≈ 128 µg/mL)	332 µM (≈ 128 µg/mL)
Cc1ccc(S(=O)(=O)n2cc(/C=N\NC(N)=O)c3cc(Br)ccc32)cc1	> 295 µM	9.22 µM (≈ 4.01 µg/mL)	> 295 µM	> 295 µM	> 295 µM	> 295 µM	> 295 µM	> 295 µM	> 295 µM	295 µM (≈ 128 µg/mL)
C/C(=N/NC(N)=O)c1cn(S(=O)(=O)c2ccc(C)cc2)c2ccccc12	> 346 µM	346 µM (≈ 128 µg/mL)	> 346 µM	> 346 µM	> 346 µM	> 346 µM	> 346 µM	> 346 µM	> 346 µM	346 µM (≈ 128 µg/mL)
CC/C(=N/NC(=N)N)c1cn(S(=O)(=O)c2ccccc2)c2ccccc12	43.4 µM (≈ 16 µg/mL)	> 347 µM	173 µM (≈ 64.1 µg/mL)	21.7 µM (≈ 8.01 µg/mL)	43.4 µM (≈ 16 µg/mL)	10.8 µM (≈ 4 µg/mL)	43.4 µM (≈ 16 µg/mL)	10.8 µM (≈ 4 µg/mL)	43.4 µM (≈ 16 µg/mL)	21.7 µM (≈ 8.01 µg/mL)
C/C(=N/NC(N)=S)c1cn(S(=O)(=O)c2ccccc2)c2ccccc12	> 344 µM	172 µM (≈ 64.1 µg/mL)	344 µM (≈ 128 µg/mL)	344 µM (≈ 128 µg/mL)	> 344 µM	> 344 µM	344 µM (≈ 128 µg/mL)	> 344 µM	344 µM (≈ 128 µg/mL)	344 µM (≈ 128 µg/mL)
CC/C(=N/NC(N)=S)c1cn(S(=O)(=O)c2ccc(C)cc2)c2ccc(Br)cc12	> 268 µM	> 268 µM	> 268 µM	268 µM (≈ 128 µg/mL)	> 268 µM	> 268 µM	268 µM (≈ 128 µg/mL)	> 268 µM	268 µM (≈ 128 µg/mL)	134 µM (≈ 64.2 µg/mL)
CC/C(=N/NC(N)=S)c1cn(S(=O)(=O)c2ccc(C)cc2)c2ccccc12	> 320 µM	> 320 µM	> 320 µM	320 µM (≈ 128 µg/mL)	> 320 µM	> 320 µM	> 320 µM	> 320 µM	> 320 µM	320 µM (≈ 128 µg/mL)
C/C(=N/NC(=N)N)c1cn(S(=O)(=O)c2ccccc2)c2ccc(Br)cc12	9.24 µM (≈ 4.01 µg/mL)	9.24 µM (≈ 4.01 µg/mL)	> 296 µM	4.62 µM (≈ 2.01 µg/mL)	> 296 µM	4.62 µM (≈ 2.01 µg/mL)	9.24 µM (≈ 4.01 µg/mL)	296 µM (≈ 128 µg/mL)	18.5 µM (≈ 8.03 µg/mL)	4.62 µM (≈ 2.01 µg/mL)
NC(=S)N/N=C\c1cn(S(=O)(=O)c2ccccc2)c2ccccc12	> 358 µM	> 358 µM	358 µM (≈ 128 µg/mL)	> 358 µM	> 358 µM	> 358 µM	> 358 µM	> 358 µM	> 358 µM	179 µM (≈ 64.1 µg/mL)
C/C(=N/NC(N)=O)c1cn(S(=O)(=O)c2ccccc2)c2ccccc12	> 360 µM	89.9 µM (≈ 32 µg/mL)	> 360 µM	> 360 µM	> 360 µM	> 360 µM	> 360 µM	> 360 µM	> 360 µM	360 µM (≈ 128 µg/mL)
N=C(N)N/N=C\c1cn(S(=O)(=O)c2ccccc2)c2ccccc12	46.9 µM (≈ 16 µg/mL)	11.7 µM (≈ 4 µg/mL)	46.9 µM (≈ 16 µg/mL)	11.7 µM (≈ 4 µg/mL)	23.5 µM (≈ 8.01 µg/mL)	46.9 µM (≈ 16 µg/mL)	23.5 µM (≈ 8.01 µg/mL)	> 375 µM	> 375 µM	5.87 µM (≈ 2 µg/mL)
NC(=O)N/N=C\c1cn(S(=O)(=O)c2ccccc2)c2ccc(Br)cc12	> 305 µM	19.1 µM (≈ 8.03 µg/mL)	> 305 µM	305 µM (≈ 128 µg/mL)	> 305 µM	> 305 µM	> 305 µM	> 305 µM	> 305 µM	38.1 µM (≈ 16.1 µg/mL)
C/C(=N/NC(N)=O)c1cn(S(=O)(=O)c2ccccc2)c2ccc(Br)cc12	36.9 µM (≈ 16 µg/mL)	295 µM (≈ 128 µg/mL)	> 295 µM	295 µM (≈ 128 µg/mL)	> 295 µM	> 295 µM	> 295 µM	> 295 µM	> 295 µM	295 µM (≈ 128 µg/mL)
Cc1ccc(S(=O)(=O)n2cc(/C=N\NC(N)=O)c3ccccc32)cc1	> 360 µM	44.9 µM (≈ 16 µg/mL)	360 µM (≈ 128 µg/mL)	180 µM (≈ 64.1 µg/mL)	> 360 µM	> 360 µM	360 µM (≈ 128 µg/mL)	> 360 µM	360 µM (≈ 128 µg/mL)	44.9 µM (≈ 16 µg/mL)
CC/C(=N/NC(=N)N)c1cn(S(=O)(=O)c2ccccc2)c2ccc(Br)cc12	8.95 µM (≈ 4.01 µg/mL)	4.47 µM (≈ 2 µg/mL)	> 286 µM	4.47 µM (≈ 2 µg/mL)	> 286 µM	1.12 µM (≈ 0.502 µg/mL)	4.47 µM (≈ 2 µg/mL)	> 286 µM	17.9 µM (≈ 8.03 µg/mL)	4.47 µM (≈ 2 µg/mL)
C/C(=N/NC(N)=S)c1cn(S(=O)(=O)c2ccc(C)cc2)c2ccc(Br)cc12	> 276 µM	> 276 µM	> 276 µM	276 µM (≈ 128 µg/mL)	> 276 µM	> 276 µM	> 276 µM	> 276 µM	> 276 µM	276 µM (≈ 128 µg/mL)

The next lines start with the values.

MIC (Enterococcus faecalis)	MIC (Bacillus subtilis)	MIC (Pseudomonas aeruginosa [1])	MIC (Staphylococcus aureus [2])	MIC (Pseudomonas aeruginosa [3])	MIC (Streptococcus pneumoniae)	MIC (Escherichia coli [4])	MIC (Streptococcus pyogenes)	MIC (Escherichia coli [5])	MIC (Staphylococcus aureus [6])	SMILES
> 284 µM	> 284 µM	> 284 µM	> 284 µM	> 284 µM	> 284 µM	> 284 µM	> 284 µM	> 284 µM	284 µM (≈ 128 µg/mL)	Cc1ccc(S(=O)(=O)n2cc(/C=N\NC(N)=S)c3cc(Br)ccc32)cc1
> 286 µM	8.93 µM (≈ 4.01 µg/mL)	> 286 µM	> 286 µM	> 286 µM	> 286 µM	> 286 µM	> 286 µM	> 286 µM	286 µM (≈ 128 µg/mL)	C/C(=N/NC(N)=O)c1cn(S(=O)(=O)c2ccc(C)cc2)c2ccc(Br)cc12
> 294 µM	> 294 µM	> 294 µM	> 294 µM	> 294 µM	> 294 µM	> 294 µM	> 294 µM	> 294 µM	294 µM (≈ 128 µg/mL)	NC(=S)N/N=C\c1cn(S(=O)(=O)c2ccccc2)c2ccc(Br)cc12
> 277 µM	> 277 µM	> 277 µM	> 277 µM	> 277 µM	> 277 µM	> 277 µM	> 277 µM	> 277 µM	> 277 µM	CC/C(=N/NC(N)=O)c1cn(S(=O)(=O)c2ccc(C)cc2)c2ccc(Br)cc12
166 µM (≈ 64.1 µg/mL)	82.9 µM (≈ 32 µg/mL)	332 µM (≈ 128 µg/mL)	332 µM (≈ 128 µg/mL)	> 332 µM	> 332 µM	332 µM (≈ 128 µg/mL)	> 332 µM	332 µM (≈ 128 µg/mL)	64 µM (≈ 24.7 µg/mL)	CC/C(=N/NC(N)=S)c1cn(S(=O)(=O)c2ccccc2)c2ccccc12
> 346 µM	> 346 µM	> 346 µM	346 µM (≈ 128 µg/mL)	> 346 µM	> 346 µM	> 346 µM	> 346 µM	> 346 µM	> 346 µM	CC/C(=N/NC(N)=O)c1cn(S(=O)(=O)c2ccccc2)c2ccccc12
> 284 µM	284 µM (≈ 128 µg/mL)	> 284 µM	> 284 µM	> 284 µM	> 284 µM	> 284 µM	> 284 µM	> 284 µM	284 µM (≈ 128 µg/mL)	C/C(=N/NC(N)=S)c1cn(S(=O)(=O)c2ccccc2)c2ccc(Br)cc12
> 276 µM	69 µM (≈ 32.1 µg/mL)	276 µM (≈ 128 µg/mL)	> 276 µM	> 276 µM	> 276 µM	> 276 µM	> 276 µM	> 276 µM	276 µM (≈ 128 µg/mL)	CC/C(=N/NC(N)=S)c1cn(S(=O)(=O)c2ccccc2)c2ccc(Br)cc12
> 286 µM	> 286 µM	> 286 µM	> 286 µM	> 286 µM	> 286 µM	> 286 µM	> 286 µM	> 286 µM	> 286 µM	CC/C(=N/NC(N)=O)c1cn(S(=O)(=O)c2ccccc2)c2ccc(Br)cc12
